# Key:
# Format in all cases: functional
# SR = assay: Growth inhibition of human SR cells at 10 uM incubated for 48 hrs by sulforhodamine B assay relative to control; conditions: read-out: GI
# How it was run: (§1)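 NCI single-dose screen: cells grown in RPMI 1640 with 5% FBS and 2 mM L-glutamine, plated at 5,000–40,000 cells/well and preincubated 24 h at 37 °C, 5% CO2. Compounds taken from DMSO stock and tested at final 10 µM for 48 h. Cells fixed with TCA, stained with 0.4% SRB, absorbance read at 515 nm. Percentage growth calculated against untreated controls; controls held DMSO at the same dilution.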
# NCI-H522 = assay: Growth inhibition of human NCI-H522 cells at 10 uM incubated for 48 hrs by sulforhodamine B assay relative to control; conditions: NCI-H522, 48 h, read-out: GI
# How it was run: (§2)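 Single-dose screen at 10 μM final: cells in RPMI 1640, 5% FBS, 2 mM L-glutamine, plated 5,000–40,000/well, preincubated 24 h at 37°C, 5% CO2; drug 48 h; adherent cells fixed with 10% TCA, suspension cells with 16% TCA; SRB stain, absorbance 515 nm; percentage growth versus untreated control, with time-zero plates.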
# MOLT-4 = assay: Growth inhibition of human MOLT4 cells at 10 uM incubated for 48 hrs by sulforhodamine B assay relative to control; conditions: MOLT-4, 48 h, read-out: GI; how it was run: as §2
# IGROV-1 = assay: Growth inhibition of human IGROV1 cells at 10 uM incubated for 48 hrs by sulforhodamine B assay relative to control; conditions: IGROV-1, 48 h, read-out: GI; how it was run: as §2
# CAKI-1 = assay: Growth inhibition of human Caki1 cells at 10 uM incubated for 48 hrs by sulforhodamine B assay relative to control; conditions: CAKI-1, 48 h, read-out: GI; how it was run: as §2
# A549 = assay: Growth inhibition of human A549/ATCC cells at 10 uM incubated for 48 hrs by sulforhodamine B assay relative to control; conditions: A549, 48 h, read-out: GI; how it was run: as §2
# LOX IMVI = assay: Growth inhibition of human LOXIMVI cells at 10 uM incubated for 48 hrs by sulforhodamine B assay relative to control; conditions: read-out: GI; how it was run: as §2
# RPMI-8226 = assay: Growth inhibition of human RPMI8226 cells at 10 uM incubated for 48 hrs by sulforhodamine B assay relative to control; conditions: RPMI-8226, 48 h, read-out: GI; how it was run: as §2
# DU-145 = assay: Growth inhibition of human DU145 cells at 10 uM incubated for 48 hrs by sulforhodamine B assay relative to control; conditions: DU-145, 48 h, read-out: GI; how it was run: as §2
# UACC-257 = assay: Growth inhibition of human UACC257 cells at 10 uM incubated for 48 hrs by sulforhodamine B assay relative to control; conditions: UACC-257, 48 h, read-out: GI; how it was run: as §1
# NCI/ADR-RES = assay: Growth inhibition of human NCI/ADR-RES cells at 10 uM incubated for 48 hrs by sulforhodamine B assay relative to control; conditions: read-out: GI; how it was run: as §2
# UO-31 = assay: Growth inhibition of human UO31 cells at 10 uM incubated for 48 hrs by sulforhodamine B assay relative to control; conditions: UO-31, 48 h, read-out: GI; how it was run: as §1
# HT-29 = assay: Growth inhibition of human HT-29 cells at 10 uM incubated for 48 hrs by sulforhodamine B assay relative to control; conditions: HT-29, 48 h, read-out: GI; how it was run: as §2
# HCT-116 = assay: Growth inhibition of human HCT116 cells at 10 uM incubated for 48 hrs by sulforhodamine B assay relative to control; conditions: HCT-116, 48 h, read-out: GI; how it was run: as §2
# HL-60(TB) = assay: Growth inhibition of human HL-60(TB) cells at 10 uM incubated for 48 hrs by sulforhodamine B assay relative to control; conditions: HL-60, 48 h, read-out: GI
# How it was run: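 Single dose of 10 µM in the NCI ~60-line panel. Cells grown in RPMI 1640 with 5% FBS and 2 mM L-glutamine, plated and pre-incubated 24 h, then exposed 48 h at 37°C under 5% CO2. Suspension cells fixed with TCA (16% final) and stained with sulforhodamine B, A515 read. Reported as percent growth versus untreated control and as GI%.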
# 786-0 = assay: Growth inhibition of human 786-0 cells at 10 uM incubated for 48 hrs by sulforhodamine B assay relative to control; conditions: 786-0, 48 h, read-out: GI; how it was run: as §2
# TK-10 = assay: Growth inhibition of human TK10 cells at 10 uM incubated for 48 hrs by sulforhodamine B assay relative to control; conditions: TK-10, 48 h, read-out: GI; how it was run: as §1
# SNB-19 = assay: Growth inhibition of human SNB19 cells at 10 uM incubated for 48 hrs by sulforhodamine B assay relative to control; conditions: SNB-19, 48 h, read-out: GI; how it was run: as §1
# ACHN = assay: Growth inhibition of human ACHN cells at 10 uM incubated for 48 hrs by sulforhodamine B assay relative to control; conditions: read-out: GI; how it was run: as §2
# SK-MEL-2 = assay: Growth inhibition of human SK-MEL-2 cells at 10 uM incubated for 48 hrs by sulforhodamine B assay relative to control; conditions: SK-MEL-2, 48 h, read-out: GI; how it was run: as §1
# SNB-75 = assay: Growth inhibition of human SNB75 cells at 10 uM incubated for 48 hrs by sulforhodamine B assay relative to control; conditions: SNB-75, 48 h, read-out: GI; how it was run: as §1
# MDA-MB-468 = assay: Growth inhibition of human MDA-MB-468 cells at 10 uM incubated for 48 hrs by sulforhodamine B assay relative to control; conditions: MDA-MB-468, 48 h, read-out: GI; how it was run: as §2
# CCRF-CEM = assay: Growth inhibition of human CCRF-CEM cells at 10 uM incubated for 48 hrs by sulforhodamine B assay relative to control; conditions: read-out: GI; how it was run: as §2
# OVCAR-8 = assay: Growth inhibition of human OVCAR8 cells at 10 uM incubated for 48 hrs by sulforhodamine B assay relative to control; conditions: OVCAR-8, 48 h, read-out: GI; how it was run: as §2
# Hs-578T = assay: Growth inhibition of human Hs 578T cells at 10 uM incubated for 48 hrs by sulforhodamine B assay relative to control; conditions: read-out: GI; how it was run: as §2
# MDA-MB-435 = assay: Growth inhibition of human MDA-MB-435 cells at 10 uM incubated for 48 hrs by sulforhodamine B assay relative to control; conditions: MDA-MB-435, 48 h, read-out: GI; how it was run: as §2
# SF-539 = assay: Growth inhibition of human SF539 cells at 10 uM incubated for 48 hrs by sulforhodamine B assay relative to control; conditions: SF-539, 48 h, read-out: GI; how it was run: as §1
# HCT-15 = assay: Growth inhibition of human HCT15 cells at 10 uM incubated for 48 hrs by sulforhodamine B assay relative to control; conditions: HCT-15, 48 h, read-out: GI; how it was run: as §2
SMILES,inhibition of growth at 10 µM (SR) [%],inhibition of growth at 10 µM (NCI-H522) [%],inhibition of growth at 10 µM (MOLT-4) [%],inhibition of growth at 10 µM (IGROV-1) [%],inhibition of growth at 10 µM (CAKI-1) [%],inhibition of growth at 10 µM (A549) [%],inhibition of growth at 10 µM (LOX IMVI) [%],inhibition of growth at 10 µM (RPMI-8226) [%],inhibition of growth at 10 µM (DU-145) [%],inhibition of growth at 10 µM (UACC-257) [%],inhibition of growth at 10 µM (NCI/ADR-RES) [%],inhibition of growth at 10 µM (UO-31) [%],inhibition of growth at 10 µM (HT-29) [%],inhibition of growth at 10 µM (HCT-116) [%],inhibition of growth at 10 µM (HL-60(TB)) [%],inhibition of growth at 10 µM (786-0) [%],inhibition of growth at 10 µM (TK-10) [%],inhibition of growth at 10 µM (SNB-19) [%],inhibition of growth at 10 µM (ACHN) [%],inhibition of growth at 10 µM (SK-MEL-2) [%],other results
CCOC(=O)C1=C(C)NC(SCc2nnc(-c3ccc(OC)cc3)o2)=NC1c1ccc(F)cc1 (stereo unspecified),15.9,26.5,< 10,< 10,24.9,12.7,< 10,< 10,< 10,11.8,< 10,21.7,< 10,< 10,12,< 10,< 10,11.4,< 10,< 10,inhibition of growth at 10 µM (SNB-75): 17.5%; inhibition of growth at 10 µM (MDA-MB-468): < 10%; inhibition of growth at 10 µM (CCRF-CEM): 15.3%; inhibition of growth at 10 µM (OVCAR-8): < 10%; inhibition of growth at 10 µM (Hs-578T): < 10%; inhibition of growth at 10 µM (MDA-MB-435): < 10%; inhibition of growth at 10 µM (SF-539): < 10%; inhibition of growth at 10 µM (HCT-15): < 10%
CCOC(=O)C1=C(C)NC(SCc2nnc(-c3ccc(Cl)cc3)o2)=NC1c1ccccc1 (stereo unspecified),24.9,54.1,31.3,< 10,22.3,29,11.1,27.3,< 10,25.9,< 10,19.4,22.3,36.8,38,31.4,30.8,11.7,< 10,34.5,inhibition of growth at 10 µM (SNB-75): < 10%; inhibition of growth at 10 µM (MDA-MB-468): 14.7%; inhibition of growth at 10 µM (CCRF-CEM): 12.4%; inhibition of growth at 10 µM (OVCAR-8): 20.4%; inhibition of growth at 10 µM (Hs-578T): < 10%; inhibition of growth at 10 µM (MDA-MB-435): < 10%; inhibition of growth at 10 µM (SF-539): < 10%; inhibition of growth at 10 µM (HCT-15): 21.8%

# Reference: ChEMBL document CHEMBL4190234, “Design, synthesis and anticancer activity of new monastrol analogues bearing 1,3,4-oxadiazole moiety” (Eur J Med Chem, 2017)
